Laboratory results taken from ChEMBL document CHEMBL1926577, “Novel 1,3,4-heterodiazole analogues: synthesis and in-vitro antitumor activity” (2012).
The source made the active and inactive calls. The calls are words filed in the database; no cut-off is given here.

Experiments:
Format in all cases: functional
LOX IMVI = assay: Growth inhibition of human LOXIMVI cells at 10 uM after 48 hrs by coulter counter method
Method in brief: (§1)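 NCI 60-cell-line panel, single dose. Compound dissolved first in DMSO, then diluted in phosphate-buffered saline so that every final dilution held under 1% DMSO. Duplicate wells received cells at 6 × 10⁴ cells/ml. Controls held PBS/DMSO at the same dilution. Plates were incubated 48 h at 37 °C under 5% CO₂. Cells were then diluted 10-fold in saline and counted on a Coulter counter, with counts corrected for the dilution. Results are given as percent growth inhibition.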

SF-268 = assay: Growth inhibition of human SF268 cells at 10 uM after 48 hrs by coulter counter method; conditions: SF-268, 48 h, read-out: GI; method in brief: as §1
SNB-19 = assay: Growth inhibition of human SNB19 cells at 10 uM after 48 hrs by coulter counter method; conditions: SNB-19, 48 h, read-out: GI; method in brief: as §1
OVCAR-8 = assay: Growth inhibition of human OVCAR8 cells at 10 uM after 48 hrs by coulter counter method; conditions: OVCAR-8, 48 h, read-out: GI; method in brief: as §1
NCI/ADR-RES = assay: Growth inhibition of human NCI/ADR-RES cells at 10 uM after 48 hrs by coulter counter method; conditions: read-out: GI; method in brief: as §1
UO-31 = assay: Growth inhibition of human UO31 cells at 10 uM after 48 hrs by coulter counter method; method in brief: as §1
MCF7 = assay: Growth inhibition of human MCF7 cells at 10 uM after 48 hrs by coulter counter method; conditions: MCF7, 48 h, read-out: GI; method in brief: as §1
SR = assay: Growth inhibition of human SR cells at 10 uM after 48 hrs by coulter counter method; conditions: read-out: GI; method in brief: as §1
BT-549 = assay: Growth inhibition of human BT549 cells at 10 uM after 48 hrs by coulter counter method; conditions: BT-549, 48 h, read-out: GI; method in brief: as §1
NCI-H522 = assay: Growth inhibition of human NCI-H522 cells at 10 uM after 48 hrs by coulter counter method; conditions: NCI-H522, 48 h, read-out: GI; method in brief: as §1
SNB-75 = assay: Growth inhibition of human SNB75 cells at 10 uM after 48 hrs by coulter counter method; conditions: SNB-75, 48 h, read-out: GI; method in brief: as §1
MDA-MB-468 = assay: Growth inhibition of human MDA-MB-468 cells at 10 uM after 48 hrs by coulter counter method; conditions: MDA-MB-468, 48 h, read-out: GI; method in brief: as §1
MOLT-4 = assay: Growth inhibition of human MOLT4 cells at 10 uM after 48 hrs by coulter counter method; conditions: MOLT-4, 48 h, read-out: GI; method in brief: as §1
SN12C = assay: Growth inhibition of human SN12C cells at 10 uM after 48 hrs by coulter counter method; conditions: read-out: GI; method in brief: as §1
MDA-MB-435 = assay: Growth inhibition of human MDA-MB-435 cells at 10 uM after 48 hrs by coulter counter method; conditions: MDA-MB-435, 48 h, read-out: GI; method in brief: as §1
A498 = assay: Growth inhibition of human A498 cells at 10 uM after 48 hrs by coulter counter method; conditions: A498, 48 h, read-out: GI; method in brief: as §1
CAKI-1 = assay: Growth inhibition of human Caki1 cells at 10 uM after 48 hrs by coulter counter method; method in brief: as §1
RPMI-8226 = assay: Growth inhibition of human RPMI8226 cells at 10 uM after 48 hrs by coulter counter method; conditions: RPMI-8226, 48 h, read-out: GI; method in brief: as §1
A549 = assay: Growth inhibition of human A549 cells at 10 uM after 48 hrs by coulter counter method; conditions: A549, 48 h, read-out: GI; method in brief: as §1
IGROV-1 = assay: Growth inhibition of human IGROV1 cells at 10 uM after 48 hrs by coulter counter method; method in brief: as §1
NCI-H226 = assay: Growth inhibition of human NCI-H226 cells at 10 uM after 48 hrs by coulter counter method; conditions: NCI-H226, 48 h, read-out: GI; method in brief: as §1
M14 = assay: Growth inhibition of human M14 cells at 10 uM after 48 hrs by coulter counter method; conditions: M14, 48 h, read-out: GI; method in brief: as §1
K562 = assay: Growth inhibition of human K562 cells at 10 uM after 48 hrs by coulter counter method; conditions: K562, 48 h, read-out: GI; method in brief: as §1
CCRF-CEM = assay: Growth inhibition of human CCRF-CEM cells at 10 uM after 48 hrs by coulter counter method; conditions: read-out: GI; method in brief: as §1
786-0 = assay: Growth inhibition of human 786-0 cells at 10 uM after 48 hrs by coulter counter method; conditions: 786-0, 48 h, read-out: GI; method in brief: as §1
SK-MEL-2 = assay: Growth inhibition of human SK-MEL-2 cells at 10 uM after 48 hrs by coulter counter method; conditions: SK-MEL-2, 48 h, read-out: GI; method in brief: as §1
HCT-15 = assay: Growth inhibition of human HCT15 cells at 10 uM after 48 hrs by coulter counter method; conditions: HCT-15, 48 h, read-out: GI; method in brief: as §1
U-251 = assay: Growth inhibition of human U251 cells at 10 uM after 48 hrs by coulter counter method; conditions: U-251, 48 h, read-out: GI; method in brief: as §1
PC-3 = assay: Growth inhibition of human PC3 cells at 10 uM after 48 hrs by coulter counter method; conditions: PC-3, 48 h, read-out: GI; method in brief: as §1
T47D = assay: Growth inhibition of human T47D cells at 10 uM after 48 hrs by coulter counter method; conditions: read-out: GI; method in brief: as §1
SK-MEL-28 = assay: Growth inhibition of human SK-MEL-28 cells at 10 uM after 48 hrs by coulter counter method; conditions: SK-MEL-28, 48 h, read-out: GI; method in brief: as §1
ACHN = assay: Growth inhibition of human ACHN cells at 10 uM after 48 hrs by coulter counter method; conditions: read-out: GI; method in brief: as §1
HL-60(TB) = assay: Growth inhibition of human HL-60(TB) cells at 10 uM after 48 hrs by coulter counter method; conditions: HL-60, 48 h, read-out: GI
Method in brief: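 Single-dose screen on the NCI 60-line panel (leukemia subpanel). Compound is dissolved in DMSO and diluted in PBS, with final DMSO below 1%. Duplicate wells hold 6 × 10⁴ cells/ml at 37 °C, 5% CO₂, for 48 h. Cells are counted by Coulter counter after 10-fold saline dilution. Read-out is percent growth versus PBS/DMSO controls, expressed as % growth inhibition.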

UACC-257 = assay: Growth inhibition of human UACC257 cells at 10 uM after 48 hrs by coulter counter method; conditions: UACC-257, 48 h, read-out: GI; method in brief: as §1
Malme-3M = assay: Growth inhibition of human MALME-3M cells at 10 uM after 48 hrs by coulter counter method; conditions: read-out: GI; method in brief: as §1
TK-10 = assay: Growth inhibition of human TK10 cells at 10 uM after 48 hrs by coulter counter method; conditions: TK-10, 48 h, read-out: GI; method in brief: as §1
HT-29 = assay: Growth inhibition of human HT-29 cells at 10 uM after 48 hrs by coulter counter method; conditions: HT-29, 48 h, read-out: GI; method in brief: as §1
NCI-H23 = assay: Growth inhibition of human NCI-H23 cells at 10 uM after 48 hrs by coulter counter method; conditions: NCI-H23, 48 h, read-out: GI; method in brief: as §1
NCI-H322M = assay: Growth inhibition of human NCI-H322M cells at 10 uM after 48 hrs by coulter counter method; conditions: read-out: GI; method in brief: as §1
HCT-116 = assay: Growth inhibition of human HCT116 cells at 10 uM after 48 hrs by coulter counter method; conditions: HCT-116, 48 h, read-out: GI; method in brief: as §1
SK-MEL-5 = assay: Growth inhibition of human SK-MEL-5 cells at 10 uM after 48 hrs by coulter counter method; conditions: SK-MEL-5, 48 h, read-out: GI; method in brief: as §1
SF-295 = assay: Growth inhibition of human SF295 cells at 10 uM after 48 hrs by coulter counter method; conditions: SF-295, 48 h, read-out: GI; method in brief: as §1
EKVX = assay: Growth inhibition of human EKVX cells at 10 uM after 48 hrs by coulter counter method; conditions: read-out: GI; method in brief: as §1
KM12 = assay: Growth inhibition of human KM12 cells at 10 uM after 48 hrs by coulter counter method; conditions: KM12, 48 h, read-out: GI; method in brief: as §1
UACC-62 = assay: Growth inhibition of human UACC62 cells at 10 uM after 48 hrs by coulter counter method; conditions: UACC-62, 48 h, read-out: GI; method in brief: as §1

O=C1CN2N=C(c3ccc(Cl)cc3)SC2=N1
growth inhibition (GI) (LOX IMVI): Active | inhibition of growth at 10 µM (SF-268): 16.5% | inhibition of growth at 10 µM (SNB-19): 18.2% | inhibition of growth at 10 µM (OVCAR-8): 39.8% | inhibition of growth at 10 µM (NCI/ADR-RES): < 10% | growth inhibition (GI) (UO-31): Active | inhibition of growth at 10 µM (MCF7): 25.7% | inhibition of growth at 10 µM (SR): 32.5% | inhibition of growth at 10 µM (BT-549): 39.5% | inhibition of growth at 10 µM (NCI-H522): 32.4% | inhibition of growth at 10 µM (SNB-75): < 10% | inhibition of growth at 10 µM (MDA-MB-468): < 10% | inhibition of growth at 10 µM (MOLT-4): 24% | inhibition of growth at 10 µM (SN12C): 20.1% | inhibition of growth at 10 µM (MDA-MB-435): 11.7% | inhibition of growth at 10 µM (A498): < 10% | growth inhibition (GI) (CAKI-1): Active | inhibition of growth at 10 µM (RPMI-8226): 43.5% | inhibition of growth at 10 µM (A549): < 10% | growth inhibition (GI) (IGROV-1): Active | inhibition of growth at 10 µM (NCI-H226): 11.4% | inhibition of growth at 10 µM (M14): 31.4% | inhibition of growth at 10 µM (K562): 18.8% | inhibition of growth at 10 µM (CCRF-CEM): 62.5% | inhibition of growth at 10 µM (786-0): < 10% | inhibition of growth at 10 µM (SK-MEL-2): < 10% | inhibition of growth at 10 µM (HCT-15): 51.2% | inhibition of growth at 10 µM (U-251): 19.9% | inhibition of growth at 10 µM (PC-3): 25.7% | inhibition of growth at 10 µM (T47D): 13% | inhibition of growth at 10 µM (SK-MEL-28): < 10% | inhibition of growth at 10 µM (ACHN): 17.3% | inhibition of growth at 10 µM (HL-60(TB)): < 10% | inhibition of growth at 10 µM (UACC-257): < 10% | inhibition of growth at 10 µM (Malme-3M): 22% | inhibition of growth at 10 µM (TK-10): < 10% | inhibition of growth at 10 µM (HT-29): 31.1% | inhibition of growth at 10 µM (NCI-H23): 14.9% | inhibition of growth at 10 µM (NCI-H322M): 31% | inhibition of growth at 10 µM (HCT-116): 39.9% | inhibition of growth at 10 µM (SK-MEL-5): 21.2% | inhibition of growth at 10 µM (SF-295): 38.6% | inhibition of growth at 10 µM (EKVX): < 10% | inhibition of growth at 10 µM (KM12): 38.3% | inhibition of growth at 10 µM (UACC-62): 20.7%
